In ChEMBL document CHEMBL1138222, “9-Benzylidene-naphtho[2,3-b]thiophen-4-ones as novel antimicrotubule agents-synthesis, antiproliferative activity, and inhibition of tubulin polymerization” (J Med Chem, 2006):
Values belong to the molecule of their own block, whether it stands above or below them. The source made the active and inactive calls. The rule behind the calls is not given here.

Legend:
[1] = tested on: K562; test: Antiproliferative activity against human K562 cell line; type: functional, cell-based
[2] = biological target: Tubulin (Sus scrofa, UniProt P02554+P02550); test: Inhibition of tubulin polymerization in porcine brain
[3] = Cell cycle arrest in KB/HeLa cells by accumulation at S phase at 316 nM; type: functional, cell-based; conditions: Homo sapiens
In short: (§1)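 Subconfluent KB/HeLa cells were treated with a concentration series for 24 h at 37 °C, then detached and fixed in 70% ethanol. DNA was stained with propidium iodide alongside RNase digestion and measured by flow cytometry. Phase fractions came from cell-cycle modelling software, and IC50 from nonlinear regression.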

[4] = Cell cycle arrest in KB/HeLa cells by accumulation at G2/M phase at 100 nM; type: functional, cell-based; conditions: Homo sapiens; in short: as §1
[5] = Cell cycle arrest in KB/HeLa cells by accumulation at S phase at 10 nM; type: functional, cell-based; conditions: Homo sapiens; in short: as §1
[6] = Cell cycle arrest in KB/HeLa cells by accumulation at G2/M phase at 10 nM; type: functional, cell-based; conditions: Homo sapiens; in short: as §1
[7] = Cell cycle arrest in KB/HeLa cells by accumulation at G2/M phase at 1 nM; type: functional, cell-based; conditions: Homo sapiens; in short: as §1
[8] = Cell cycle arrest in KB/HeLa cells by accumulation at G2/M phase at 3.16 nM; type: functional, cell-based; conditions: Homo sapiens
[9] = Cell cycle arrest in KB/HeLa cells by accumulation at G1 phase at 1 nM; type: functional, cell-based; conditions: Homo sapiens; in short: as §1
[10] = Cell cycle arrest in KB/HeLa cells by accumulation at G2/M phase at 31.6 nM; type: functional, cell-based; conditions: Homo sapiens; in short: as §1
[11] = Cell cycle arrest in KB/HeLa cells by accumulation at G2/M phase; type: functional, cell-based; conditions: Homo sapiens; in short: as §1
[12] = Antiproliferative activity against KB/HeLa cells by XTT assay after 48 hrs; type: functional, cell-based; conditions: Homo sapiens
In short: (§2)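 Tumour cell lines were seeded at 1 × 10^3 to 8 × 10^4 cells/well for logarithmic growth and exposed to a concentration series for 48 h. Proliferation was read as cellular metabolic activity by XTT. IC50 came from dose-response curves by nonlinear regression, with at least two replicates.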

[13] = Cell cycle arrest in KB/HeLa cells by accumulation at G1 phase at 100 nM; type: functional, cell-based; conditions: Homo sapiens; in short: as §1
[14] = Cell cycle arrest in KB/HeLa cells by accumulation at G1 phase at 31.6 nM; type: functional, cell-based; conditions: Homo sapiens; in short: as §1
[15] = Cell cycle arrest in KB/HeLa cells by accumulation at G1 phase at 316 nM; type: functional, cell-based; conditions: Homo sapiens; in short: as §1
[16] = tested on: MDR; test: Antiproliferative activity against LT12 MDR cells by XTT assay after 48 hrs; type: functional, cell-based; conditions: Rattus norvegicus; in short: as §2
[17] = tested on: P388; test: Antiproliferative activity against P388 ADR cells by XTT assay after 48 hrs; type: functional, cell-based; conditions: Mus musculus, P388, 48 h; in short: as §2
[18] = Cell cycle arrest in KB/HeLa cells by accumulation at S phase at 100 nM; type: functional, cell-based; conditions: Homo sapiens; in short: as §1
[19] = Cell cycle arrest in KB/HeLa cells by accumulation at G1 phase at 10 nM; type: functional, cell-based; conditions: Homo sapiens; in short: as §1
[20] = Cell cycle arrest in KB/HeLa cells by accumulation at G2/M phase at 316 nM; type: functional, cell-based; conditions: Homo sapiens; in short: as §1
[21] = tested on: L1210; test: Antiproliferative activity against L1210 VCR cells by XTT assay after 48 hrs; type: functional, cell-based; conditions: Mus musculus, L1210, 48 h; in short: as §2
[22] = Cell cycle arrest in KB/HeLa cells by accumulation at S phase at 1 nM; type: functional, cell-based; conditions: Homo sapiens; in short: as §1
[23] = Cell cycle arrest in KB/HeLa cells by accumulation at G1 phase at 3.16 nM; type: functional, cell-based; conditions: Homo sapiens; in short: as §1
[24] = Cell cycle arrest in KB/HeLa cells by accumulation at S phase at 31.6 nM; type: functional, cell-based; conditions: Homo sapiens; in short: as §1
[25] = tested on: P388; test: Antiproliferative activity against P388 cells by XTT assay after 48 hrs; type: functional, cell-based; conditions: Mus musculus, P388, 48 h; in short: as §2
[26] = tested on: RKO; test: Antiproliferative activity against RKO cells with ectopic-induced p27kip1-expression by XTT assay after 48 hrs; type: functional, cell-based; conditions: Homo sapiens
In short: (§3)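 RKO colon adenocarcinoma cells carry an ecdysone-inducible p27kip1 vector. On day 1 they were plated with 3 µM ponasterone A (induced, 2 × 10^4 cells/well) or without it (not induced, 6 × 10^3 cells/well) and held 24 h at 37 °C. Compound or DMSO control was then added for 48 h at 37 °C, followed by a standard XTT read-out.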

[27] = Cell cycle arrest in KB/HeLa cells by accumulation at S phase at 3.16 nM; type: functional, cell-based; conditions: Homo sapiens; in short: as §1
[28] = cells; conditions: Rattus norvegicus, LT12, 48 h
[29] = tested on: L1210; test: Antiproliferative activity against L1210 cells by XTT assay after 48 hrs; type: functional, cell-based; conditions: Mus musculus, L1210, 48 h; in short: as §2
[30] = tested on: SK-OV-3; test: Antiproliferative activity against SKOV3 cells by XTT assay after 48 hrs; type: functional, cell-based; conditions: Homo sapiens, SK-OV-3, 48 h; in short: as §2
[31] = biological target: T1, Tubulin (Homo sapiens) (UniProt P68371+Q9H4B7+P0DPH7+P68366+Q13509+Q71U36+P04350+Q3ZCM7+P07437+P68363+Q9BQE3+Q6PEY2+Q13885+Q9BVA1+Q9BUF5); test: Displacement of [3H]colchicine from tubulin by SPA assay; type: protein-complex assay
[32] = tested on: NCI-H460; test: Antiproliferative activity against NCI-H460 cells by XTT assay after 48 hrs; type: functional, cell-based; conditions: Homo sapiens, NCI-H460, 48 h; in short: as §2
[33] = tested on: RKO; test: Antiproliferative activity against RKO cells by XTT assay after 48 hrs; type: functional, cell-based; conditions: Homo sapiens; in short: as §3
[34] = tested on: SF-268; test: Antiproliferative activity against SF268 cells by XTT assay after 48 hrs; type: functional, cell-based; conditions: Homo sapiens, SF-268, 48 h; in short: as §2
[35] = biological target: T1, Tubulin (Homo sapiens); test: Displacement of [3H]paclitaxel from tubulin by SPA assay; type: protein-complex assay
[36] = Cell cycle arrest in KB/HeLa cells by accumulation at G1 phase at 0.3 nM; type: functional, cell-based; conditions: Homo sapiens; in short: as §1
[37] = Cell cycle arrest in KB/HeLa cells by accumulation at S phase at 0.1 nM; type: functional, cell-based; conditions: Homo sapiens; in short: as §1
[38] = Cell cycle arrest in KB/HeLa cells by accumulation at G1 phase at 0.1 nM; type: functional, cell-based; conditions: Homo sapiens; in short: as §1
[39] = Cell cycle arrest in KB/HeLa cells by accumulation at S phase at 0.3 nM; type: functional, cell-based; conditions: Homo sapiens; in short: as §1
[40] = Cell cycle arrest in KB/HeLa cells by accumulation at G2/M phase at 0.1 nM; type: functional, cell-based; conditions: Homo sapiens; in short: as §1
[41] = Cell cycle arrest in KB/HeLa cells by accumulation at G2/M phase at 0.3 nM; type: functional, cell-based; conditions: Homo sapiens; in short: as §1

- IC50 [1]: 230 nM
- IC50 [2]: 1400 nM
Compound: COc1ccc(/C=C2/c3ccccc3C(=O)c3ccsc32)cc1O

- IC50 [1]: 900 nM
- IC50 [2]: 3980 nM
Compound: COc1ccc(COc2c3ccccc3cc3sccc23)cc1OC

- IC50 [1]: > 90000 nM
Compound: COc1ccc(CCC(=O)Oc2c3ccccc3cc3sccc23)cc1

- IC50 [29]: 130 nM
- IC50 [28]: 180 nM
- IC50 [30]: 40 nM
- Activity [31]: 0.29 µM
- IC50 [1]: 80 nM
- IC50 [17]: 160 nM
- IC50 [32]: 280 nM
- IC50 [2]: 500 nM
- IC50 [21]: 170 nM
- IC50 [25]: 140 nM
- Activity [35]: inactive
Compound: COc1ccc(/C=C2/c3ccccc3C(=O)c3ccsc32)c(OC)c1O
- IC50 [12]: 190 nM
- IC50 [16]: 190 nM
- IC50 [33]: 40 nM
- IC50 [34]: 50 nM
- IC50 [26]: > 9000 nM

- IC50 [1]: 8950 nM
- IC50 [2]: > 10000 nM
Compound: COc1cc(COc2c3ccccc3cc3sccc23)cc(OC)c1OC

- IC50 [1]: 5300 nM
- IC50 [2]: > 10000 nM
Compound: COc1ccc(CCOc2c3ccccc3cc3sccc23)cc1

- IC50 [1]: 2380 nM
Compound: c1ccc(COc2c3ccccc3cc3sccc23)cc1

- IC50 [1]: 100 nM
- IC50 [2]: 880 nM
Compound: COc1cc(/C=C2/c3ccccc3C(=O)c3ccsc32)ccc1O

The remaining lines, values behind:

Compound: O=C1c2ccccc2Cc2sccc21
- IC50 [1]: 7000 nM

Compound: O=C1c2ccccc2/C(=C/c2cc(Br)c(O)c(Br)c2)c2sccc21
- IC50 [1]: 6690 nM

Compound: CC(=O)O[C@H]1C(=O)[C@@]2(C)[C@H]([C@H](OC(=O)c3ccccc3)[C@]3(O)C[C@H](OC(=O)[C@H](O)[C@@H](NC(=O)c4ccccc4)c4ccccc4)C(C)=C1C3(C)C)[C@]1(OC(C)=O)CO[C@@H]1C[C@@H]2O [PACLITAXEL]
- Activity [3]: 8.9%
- Activity [4]: 87.8%
- Activity [5]: 26.6%
- Activity [6]: 8.5%
- Activity [7]: 10.1%
- Activity [8]: 9.4%
- Activity [9]: 63.2%
- Activity [10]: 19%
- EC50 [11]: 49 nM
- IC50 [12]: 10 nM
- Activity [13]: 1.2%
- Activity [14]: 31.1%
- Activity [15]: 0.3%
- IC50 [16]: 400 nM
- IC50 [17]: > 5000 nM
- Activity [18]: 11%
- Activity [19]: 64.8%
- Activity [20]: 90.8%
- IC50 [21]: > 5000 nM
- Activity [22]: 26.7%
- Activity [23]: 63.6%
- Activity [24]: 49.9%
- IC50 [25]: 40 nM
- IC50 [26]: > 3000 nM
- Activity [27]: 27%

Compound: CC[C@]1(O)C[C@@H]2CN(CCc3c([nH]c4ccccc34)[C@@](C(=O)OC)(c3cc4c(cc3OC)N(C)[C@H]3[C@@](O)(C(N)=O)[C@H](O)[C@]5(CC)C=CCN6CC[C@]43[C@@H]65)C2)C1 [VINDESINE]
- IC50 [28]: 1 nM
- IC50 [16]: 260 nM
- IC50 [17]: 1100 nM
- IC50 [21]: > 5000 nM
- IC50 [25]: 10 nM

Compound: O=C1c2ccccc2/C(=C/c2cccs2)c2sccc21
- IC50 [1]: 390 nM
- IC50 [2]: 1340 nM

Compound: O=C1c2ccccc2/C(=C/c2c[nH]c3ccccc23)c2sccc21
- IC50 [1]: 720 nM
- IC50 [2]: 2800 nM

Compound: CC[C@]1(O)C[C@H]2CN(CCc3c([nH]c4ccccc34)[C@@](C(=O)OC)(c3cc4c(cc3OC)N(C=O)[C@H]3[C@@](O)(C(=O)OC)[C@H](OC(C)=O)[C@]5(CC)C=CCN6CC[C@]43[C@@H]65)C2)C1 [VINCRISTINE]
- Activity [36]: 64.5%
- Activity [3]: 5.9%
- Activity [4]: 95.1%
- Activity [37]: 27.7%
- Activity [5]: 13.1%
- Activity [6]: 86.7%
- Activity [7]: 17.2%
- Activity [8]: 65.8%
- Activity [9]: 53.7%
- Activity [10]: 92.6%
- EC50 [11]: 2.4 nM
- Activity [13]: 0.2%
- Activity [14]: 1%
- Activity [38]: 61.2%
- Activity [39]: 24%
- Activity [15]: 0.2%
- Activity [40]: 11.1%
- Activity [18]: 4.8%
- Activity [19]: 0.5%
- Activity [20]: 93.8%
- Activity [41]: 11.7%
- Activity [22]: 28.3%
- Activity [23]: 6.5%
- Activity [24]: 7.2%
- Activity [27]: 26%

Compound: O=C1c2ccccc2/C(=C/c2cc(Cl)cc(Cl)c2)c2sccc21
- IC50 [1]: 420 nM
